Measurements as given in ChEMBL document CHEMBL1240400, “Comparative in vitro activities of nemonoxacin (TG-873870), a novel nonfluorinated quinolone, and other quinolones against clinical isolates” (2010).

What was measured:
Type in all cases: functional
Klebsiella pneumoniae = assay: Antibacterial activity against Klebsiella pneumoniae by broth dilution method
In short: (§1)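 Broth microdilution per CLSI in panels spanning a dilution range of each agent. Cation-adjusted Mueller-Hinton broth, final inoculum 5 × 10^5 CFU/ml from a 0.5 McFarland suspension. Incubated overnight at 35°C in ambient air, with quality control strains in each run. MIC reported; values at or below the lowest concentration tested are given as that concentration.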

Enterobacter cloacae = assay: Antibacterial activity against Enterobacter cloacae by broth dilution method
Proteus mirabilis = assay: Antibacterial activity against Proteus mirabilis by broth dilution method
Citrobacter freundii = assay: Antibacterial activity against Citrobacter freundii by broth dilution method; in short: as §1
Acinetobacter baumannii = assay: Antibacterial activity against Acinetobacter baumannii by broth dilution method; in short: as §1
Haemophilus influenzae = assay: Antibacterial activity against Haemophilus influenzae by broth dilution method
In short: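 Broth microdilution per CLSI using Haemophilus Test Medium broth, seeded from a 0.5 McFarland suspension. Incubated overnight at 35°C in ambient air, with quality control strains in each run. MIC read against a tested dilution range; values at the low limit are given as the lowest concentration.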

Staphylococcus aureus [1] = assay: Antibacterial activity against methicillin susceptible Staphylococcus aureus by broth dilution method
Staphylococcus aureus [2] = assay: Antibacterial activity against ciprofloxacin susceptible and methicillin resistant Staphylococcus aureus by broth dilution method
In short: (§2)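 Clinical isolates tested by CLSI broth microdilution in panels holding serial twofold drug dilutions in cation-adjusted Mueller-Hinton broth. Final inoculum 5 × 10^5 CFU/ml was made from a 0.5 McFarland suspension. Plates were incubated overnight at 35°C in ambient air, and the MIC was read as the lowest concentration inhibiting growth. Quality control strains were included in each run.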

Staphylococcus aureus [3] = assay: Antibacterial activity against ciprofloxacin and methicillin resistant Staphylococcus aureus by broth dilution method; in short: as §2
Staphylococcus = assay: Antibacterial activity against methicillin resistant coagulase negative Staphylococcus by broth dilution method
[4] = test system: Staphylococcus epidermidis; assay: Antibacterial activity against methicillin resistant coagulase negative Staphylococcus epidermidis by broth dilution method
Escherichia coli [5] = assay: Antibacterial activity against ciprofloxacin susceptible Escherichia coli by broth dilution method; in short: as §1
Pseudomonas aeruginosa = assay: Antibacterial activity against Pseudomonas aeruginosa by broth dilution method
Escherichia coli [6] = assay: Antibacterial activity against ciprofloxacin resistant Escherichia coli by broth dilution method; in short: as §2
Streptococcus pneumoniae [7] = assay: Antibacterial activity against Levofloxacin susceptible Streptococcus pneumoniae by broth dilution method
In short: (§3)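 Streptococcus pneumoniae clinical isolates tested by CLSI broth microdilution. A 0.5 McFarland suspension was diluted into Mueller-Hinton broth with 3% lysed horse blood, then tested against serial drug dilutions. Plates were incubated overnight at 35°C in ambient air, and the MIC was read as the lowest inhibitory concentration. Quality control strains were included in each run.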

Streptococcus pneumoniae [8] = assay: Antibacterial activity against Levofloxacin resistant Streptococcus pneumoniae by broth dilution method; in short: as §3
Streptococcus pyogenes = assay: Antibacterial activity against Streptococcus pyogenes by broth dilution method
In short: (§4)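 Streptococci were tested by CLSI broth microdilution in Mueller-Hinton broth with 3% lysed horse blood, seeded from a 0.5 McFarland suspension. Incubated overnight at 35°C in ambient air, with quality control strains in each run. MIC taken over a per-agent dilution range.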

Streptococcus agalactiae = assay: Antibacterial activity against Streptococcus agalactiae by broth dilution method; in short: as §4
Streptococcus viridans = assay: Antibacterial activity against Streptococcus viridans by broth dilution method; in short: as §4
Enterococcus faecalis [9] = assay: Antibacterial activity against Enterococcus faecalis by broth dilution method
Enterococcus faecalis [10] = assay: Antibacterial activity against vancomycin resistant Enterococcus faecalis by broth dilution method
Enterococcus faecium [11] = assay: Antibacterial activity against Enterococcus faecium by broth dilution method; in short: as §2
Enterococcus faecium [12] = assay: Antibacterial activity against vancomycin resistant Enterococcus faecium by broth dilution method; in short: as §2

C[C@@H](O)[C@H]1C(=O)N2C(C(=O)O)=C(SCCNC=N)C[C@H]12 [IMIPENEM ANHYDROUS]
0.5 µg/mL: MIC50 (Klebsiella pneumoniae)
1 µg/mL: MIC50 (Enterobacter cloacae) | MIC50 (Citrobacter freundii) | MIC50 (Haemophilus influenzae)
2 µg/mL: MIC50 (Proteus mirabilis) | MIC90 (Citrobacter freundii) | MIC50 (Acinetobacter baumannii)
> 32 µg/mL: MIC90 (Acinetobacter baumannii)
4 µg/mL: MIC90 (Klebsiella pneumoniae) | MIC90 (Enterobacter cloacae) | MIC90 (Haemophilus influenzae)
8 µg/mL: MIC90 (Proteus mirabilis)

Cc1onc(-c2ccccc2)c1C(=O)N[C@@H]1C(=O)N2[C@@H]1SC(C)(C)[C@@H]2C(=O)O [OXACILLIN]
> 8 µg/mL: MIC50 (Staphylococcus aureus [2]) | MIC90 (Staphylococcus aureus [2]) | MIC (Staphylococcus aureus [3]) | MIC50 (Staphylococcus aureus [3]) | MIC90 (Staphylococcus aureus [3]) | MIC50 (Staphylococcus) | MIC90 (Staphylococcus) | MIC50 [4] | MIC90 [4]
1 µg/mL: MIC90 (Staphylococcus aureus [1])
0.5 µg/mL: MIC50 (Staphylococcus aureus [1])

CC(C)(O/N=C(\C(=O)N[C@@H]1C(=O)N2C(C(=O)[O-])=C(C[n+]3ccccc3)CS[C@H]12)c1csc(N)n1)C(=O)O [CEFTAZIDIME]
1 µg/mL: MIC (Escherichia coli [5]) | MIC50 (Escherichia coli [5])
> 128 µg/mL: MIC90 (Klebsiella pneumoniae) | MIC90 (Enterobacter cloacae) | MIC90 (Acinetobacter baumannii) | MIC90 (Pseudomonas aeruginosa)
64 µg/mL: MIC90 (Citrobacter freundii) | MIC50 (Acinetobacter baumannii)
≤ 1 µg/mL: MIC50 (Proteus mirabilis) | MIC90 (Proteus mirabilis) | MIC50 (Citrobacter freundii) | MIC (Haemophilus influenzae) | MIC50 (Haemophilus influenzae) | MIC90 (Haemophilus influenzae)
16 µg/mL: MIC90 (Escherichia coli [5]) | MIC50 (Klebsiella pneumoniae)
128 µg/mL: MIC50 (Enterobacter cloacae)
32 µg/mL: MIC50 (Pseudomonas aeruginosa)

CO/N=C(\C(=O)N[C@@H]1C(=O)N2C(C(=O)O)=C(CSc3nc(=O)c(O)nn3C)CS[C@H]12)c1csc(N)n1 [CEFTRIAXONE]
0.06 µg/mL: MIC50 (Escherichia coli [5])
0.12 µg/mL: MIC90 (Streptococcus agalactiae)
≤ 0.03 µg/mL: MIC50 (Proteus mirabilis) | MIC50 (Haemophilus influenzae) | MIC90 (Haemophilus influenzae)
64 µg/mL: MIC90 (Escherichia coli [6])
≤ 0.06 µg/mL: MIC (Streptococcus pyogenes) | MIC50 (Streptococcus pyogenes) | MIC90 (Streptococcus pyogenes) | MIC50 (Streptococcus agalactiae)
0.5 µg/mL: MIC90 (Streptococcus viridans)
> 8 µg/mL: MIC50 (Staphylococcus aureus [2]) | MIC90 (Staphylococcus aureus [2]) | MIC50 (Staphylococcus aureus [3]) | MIC90 (Staphylococcus aureus [3]) | MIC50 (Staphylococcus) | MIC90 (Staphylococcus) | MIC50 [4] | MIC90 [4] | MIC50 (Escherichia coli [6]) | MIC90 (Escherichia coli [5]) | MIC50 (Klebsiella pneumoniae) | MIC90 (Klebsiella pneumoniae) | MIC50 (Enterobacter cloacae) | MIC90 (Enterobacter cloacae) | MIC90 (Proteus mirabilis) | MIC90 (Citrobacter freundii) | MIC50 (Acinetobacter baumannii) | MIC90 (Acinetobacter baumannii) | MIC (Pseudomonas aeruginosa) | MIC50 (Pseudomonas aeruginosa) | MIC90 (Pseudomonas aeruginosa)
0.25 µg/mL: MIC50 (Citrobacter freundii) | MIC50 (Streptococcus viridans)
4 µg/mL: MIC50 (Staphylococcus aureus [1]) | MIC90 (Staphylococcus aureus [1])
2 µg/mL: MIC90 (Streptococcus pneumoniae [7]) | MIC90 (Streptococcus pneumoniae [8])
1 µg/mL: MIC50 (Streptococcus pneumoniae [7]) | MIC50 (Streptococcus pneumoniae [8])

CN(C)c1cc(NC(=O)CNC(C)(C)C)c(O)c2c1C[C@H]1C[C@H]3[C@H](N(C)C)C(O)=C(C(N)=O)C(=O)[C@@]3(O)C(O)=C1C2=O [TIGECYCLINE]
0.5 µg/mL: MIC90 (Staphylococcus aureus [3]) | MIC90 (Staphylococcus) | MIC90 [4] | MIC90 (Escherichia coli [5]) | MIC50 (Klebsiella pneumoniae) | MIC50 (Enterobacter cloacae) | MIC90 (Citrobacter freundii) | MIC50 (Haemophilus influenzae)
0.08 µg/mL: MIC (Streptococcus pneumoniae [7])
8 µg/mL: MIC50 (Pseudomonas aeruginosa)
2 µg/mL: MIC90 (Enterobacter cloacae) | MIC50 (Proteus mirabilis) | MIC90 (Acinetobacter baumannii)
0.25 µg/mL: MIC90 (Staphylococcus aureus [1]) | MIC50 (Staphylococcus aureus [2]) | MIC90 (Staphylococcus aureus [2]) | MIC50 (Staphylococcus aureus [3]) | MIC50 (Staphylococcus) | MIC50 [4] | MIC50 (Enterococcus faecalis [9]) | MIC90 (Enterococcus faecalis [9]) | MIC50 (Enterococcus faecalis [10]) | MIC90 (Enterococcus faecalis [10]) | MIC50 (Escherichia coli [6]) | MIC50 (Escherichia coli [5]) | MIC (Citrobacter freundii) | MIC50 (Citrobacter freundii)
4 µg/mL: MIC90 (Proteus mirabilis)
0.06 µg/mL: MIC50 (Enterococcus faecium [11]) | MIC50 (Enterococcus faecium [12]) | MIC90 (Streptococcus pneumoniae [7]) | MIC50 (Streptococcus pneumoniae [8]) | MIC90 (Streptococcus pneumoniae [8]) | MIC90 (Streptococcus pyogenes) | MIC90 (Streptococcus agalactiae) | MIC50 (Streptococcus viridans)
0.03 µg/mL: MIC50 (Streptococcus pneumoniae [7]) | MIC50 (Streptococcus pyogenes) | MIC (Streptococcus agalactiae) | MIC50 (Streptococcus agalactiae)
1 µg/mL: MIC90 (Klebsiella pneumoniae) | MIC50 (Acinetobacter baumannii) | MIC90 (Haemophilus influenzae)
0.12 µg/mL: MIC50 (Staphylococcus aureus [1]) | MIC90 (Enterococcus faecium [11]) | MIC90 (Enterococcus faecium [12]) | MIC90 (Streptococcus viridans)
> 8 µg/mL: MIC90 (Escherichia coli [6]) | MIC90 (Pseudomonas aeruginosa)
